Paper PMC6702080 (Nature chemical biology, 2019)
Like-named read-outs stand apart in the source and are kept apart here.

How the values were obtained:
PCBP1–BolA2 complex = PCBP1–BolA2 complex (Homo sapiens, UniProt Q15365+Q9H3K6); test: Co-immunoprecipitation of PCBP1 with BolA2-Flag from HEK293 cell lysates; settings: 1 mM DTT as alternative reducing agent instead of 5 mM GSH in IP buffer
PCBP1 KH3 domain (WT) [1] = target: T1, PCBP1 KH3 domain (WT) (Homo sapiens, UniProt Q15365); test: Fe; assay type: binding; settings: for Kd: read-out: KD of Fe(II) for wild-type KH3
Target sequence in this assay (Q15365 279-356 limits assumed): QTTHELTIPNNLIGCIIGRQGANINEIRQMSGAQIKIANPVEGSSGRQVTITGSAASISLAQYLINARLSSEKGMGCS

[2] = target: PCBP1 KH3 domain C293S variant; test: Fe; assay type: binding, human; settings: read-out: KD of Fe(II) for C293S KH3
Outline: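 Fe(II) binding followed as the fall in apo-indicator absorbance (366 nm, shifting toward 325 nm on metal binding). KD from competition; means ± SD, n = 4 independent experiments.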

BolA2–KH3 complex = BolA2–KH3 complex (Homo sapiens, UniProt Q15365); test: biochemical
BolA2–KH3 complex, sequence (Q15365 279-356): as the sequence (Q15365 279-356 limits assumed) above
BolA2–KH3 complex, sequence (Q9H3K6 whole entry partner, the tested form may be a part): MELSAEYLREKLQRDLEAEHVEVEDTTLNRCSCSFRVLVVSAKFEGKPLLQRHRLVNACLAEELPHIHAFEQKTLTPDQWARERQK

PCBP1 KH3 domain [3] = target: T2, PCBP1 KH3 domain (Homo sapiens, UniProt Q15365); test: biochemical; settings: 200 nM labeled KH3
T2 sequence (Q15365 279-356 limits assumed): as the sequence (Q15365 279-356 limits assumed) above

PCBP1 KH3 domain [4] = target: T2, PCBP1 KH3 domain; settings: 100 μM 35S-GSH
PCBP1 KH3 domain (WT) [5] = target: T1, PCBP1 KH3 domain (WT); settings: wild-type KH3, 100 μM 35S-GSH, +/- 100 μM FeSO4
Target sequence in this assay (Q15365 287-356 limits assumed): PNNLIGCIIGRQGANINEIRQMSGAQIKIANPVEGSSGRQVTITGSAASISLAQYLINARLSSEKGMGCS

PCBP1 KH3 domain [6] = target: T2, PCBP1 KH3 domain; settings: 10 μM Fe(II) versus no iron
[7] = cited from earlier work

PCBP1–BolA2 complex, sequence (Q15365 whole entry, the tested form may be a part): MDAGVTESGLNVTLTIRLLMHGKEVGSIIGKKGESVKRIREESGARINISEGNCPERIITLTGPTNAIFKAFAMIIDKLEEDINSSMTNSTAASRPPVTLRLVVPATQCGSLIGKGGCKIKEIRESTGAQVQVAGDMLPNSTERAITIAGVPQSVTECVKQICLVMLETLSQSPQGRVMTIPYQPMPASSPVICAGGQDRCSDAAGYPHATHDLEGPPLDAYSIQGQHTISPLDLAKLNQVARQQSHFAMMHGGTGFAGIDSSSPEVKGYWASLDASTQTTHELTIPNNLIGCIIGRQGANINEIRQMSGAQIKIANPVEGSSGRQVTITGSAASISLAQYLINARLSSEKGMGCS
PCBP1–BolA2 complex, sequence (Q9H3K6 whole entry, the tested form may be a part): as the sequence (Q9H3K6 whole entry partner, the tested form may be a part) above

O[C@@H](CS)[C@@H](O)CS (racemic) [dithiothreitol]
stabilization of PCBP1–BolA2 complexes (PCBP1–BolA2 complex): did not result in stabilization

O=S(=O)([O-])[O-].[Fe+2] [Fe(II), FeSO4]
fold increase of affinity of KH3 for Fe(II) by GSH (PCBP1 KH3 domain (WT) [1]; 5 mM GSH versus no GSH): ~ 5 fold
Kd (PCBP1 KH3 domain (WT) [1]; 0 mM GSH (absence of glutathione)): 4.2 ± 0.7 µM
Kd (PCBP1 KH3 domain (WT) [1]; 5 mM GSH): 0.8 ± 0.1 µM
Kd ([2]; 0 mM GSH): 16.4 ± 2.7 µM
Kd ([2]; 5 mM GSH): 9.4 ± 1.3 µM

N[C@@H](CCC(=O)N[C@@H](CS)C(=O)NCC(=O)O)C(=O)O [GSH, glutathione]
Kd (BolA2–KH3 complex): 86 ± 25 µM
Kd (PCBP1 KH3 domain [3]; KD of GSH for KH3, buffer containing 10 μM Fe(II) (FeSO4)): 80 ± 10 µM
Kd (PCBP1 KH3 domain [3]; apparent KD of GSH for KH3, buffers without iron): 390 ± 50 µM
GSH binding of wild-type KH3 relative to control IPs (PCBP1 KH3 domain [4]): 5 fold
increase of GSH binding in the presence of Fe(II) (PCBP1 KH3 domain (WT) [5]): 2 fold
fold higher affinity of GSH for KH3 with iron (PCBP1 KH3 domain [6]): ~5 fold

[Mn+2] [manganese]
fold lower affinity for GSH than Fe(II) [7]: > 100 fold
